The values that follow come from PMC11983213 (ACS Omega, 2025).

As a reminder, the IC50 is the midpoint of a concentration-inhibition curve.

Assay [1] has as its system breast and colon cancer cells. The conditions noted are these: cited from earlier work.
For assay [2], the system named is protein tyrosine kinases v-src and pp60src. Conditions: cited from earlier work.
Assay [3] concerns SPC-1-A, Bcap37, and HepG2 cancer cells. The conditions noted are these: via the mitochondrial apoptotic pathway; cited from earlier work.
In assay [4] the test system is HepG2 liver cancer cell line. The assay is described as follows: MTT cytotoxicity assay on HepG2. Format: cell-based. Conditions: Homo sapiens, HepG2, 48 h. The gist of the method:
(§1)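 Cells held in RPMI-1640 or DMEM with 2 mM L-glutamine, 1% penicillin/streptomycin and 10% FBS at 37 °C, 5% CO2. Seeded in triplicate at 5000 cells per well, then treated next day with test extract or compound. After 48 h exposure, MTT reagent added for 3 h and signal read at 570 nm. IC50 estimated from the viability data.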

In assay [5] the test system is MDA-MB-231 breast cancer cell line. As to the kind of experiment: MTT cytotoxicity assay on MDA-MB-231. Format: cell-based. Conditions: Homo sapiens, MDA-MB-231, 48 h. A digest of the protocol: as §1
(In general: Tetrazolium assays rely on reduction of a dye to a coloured formazan, in cell work by metabolically active cells.)

The subject of assay [6] is MCF-7 breast cancer cell line. As to the kind of experiment: MTT cytotoxicity assay on MCF-7. It is filed as cell-based. The conditions noted are these: Homo sapiens, MCF7, 48 h. A digest of the protocol:
as §1

The next assay concerns HSF normal cell line. The assay is described as follows: MTT cytotoxicity assay on HSF. Format: cell-based. Conditions: 48 h. The gist of the method:
as §1

Another assay has as its system breast cancer cells. Conditions: cited from earlier work.
Another assay has as its system gastric cancer cells. Conditions: via PI3K/Akt/Snail pathway; cited from earlier work.
A further assay concerns breast and bone cancers. Conditions: cited from earlier work.
A further assay relates to pancreatic cancer cells. The conditions noted are these: by blocking NF-κB activation; cited from earlier work.
Assay [7] has as its system breast and skin cancer cells. The conditions noted are these: cancer versus normal cells; cited from earlier work.

Values after ≈ are worked out from the molar mass of the structure shown. Bounds are passed on as bounds.

With `O=C1c2ccccc2C(=O)c2cc(O)ccc21` [2-hydroxyanthraquinone], the induction of apoptosis result in assay [1] is reported as “resulting in apoptosis via inhibiting antiapoptotic pathways”. Further, the “inhibitory activity against protein tyrosine kinases” value in assay [2] is recorded as “exhibited inhibitory activity”. Also, in assay [3], the “effect on cell growth” value is recorded as “arrested the growth”.
In the case of `COc1ccc2c(c1O)C(=O)c1ccccc1C2=O` [2-methyl alizarin, 1-Hydroxy-2-methoxyanthracene-9,10-dione], the IC50 in [4] turned out to be 8.88 µg/mL (≈ 34.9 µM); in assay [5], 83 µg/mL (≈ 327 µM); in [6], 52.1 µg/mL (≈ 205 µM); in the assay with HSF normal cell line, 67 µg/mL (≈ 264 µM).
For the compound `COc1cccc2c1C(=O)c1c(O)c3c(c(O)c1C2=O)C[C@@](O)(C(=O)CO)C[C@@H]3O[C@H]1C[C@H](N)[C@H](O)[C@H](C)O1` [Doxorubicin, reference compound], the IC50 in assay [4] is 2.48 µg/mL (≈ 4.56 µM); in assay [5], 7.05 µg/mL (≈ 13 µM); in assay [6], 2.17 µg/mL (≈ 3.99 µM).
As for `COc1ccc(-c2cc(=O)c3c(O)cc(O)cc3o2)cc1` [acacetin], the “induction of cell death” value in the assay with breast cancer cells is “caused RIP1-dependent necroptotic death and prolonged ERK1/2 activation”. Besides, the “effect on invasion, migration and TGF-β1-induced EMT” value with gastric cancer cells was “prevented gastric cancer cells from invasively migrating and developing TGF-β1-induced epithelial-to-mesenchymal transition”.
As for `CC(=O)Oc1ccc2c(c1OC(C)=O)C(=O)c1ccccc1C2=O` [alizarin-1,2-diacetate, 1,2-Diacetoxyanthraquinone], the half-inhibitory concentration (IC50) in assay [4] is ≥ 50 µg/mL; in [5], 127 µg/mL (≈ 391 µM); in assay [6], 135 µg/mL (≈ 416 µM); in the assay with HSF normal cell line, 142 µg/mL (≈ 437 µM).
For `CC(=O)Oc1ccc2c(c1O)C(=O)c1ccccc1C2=O` [alizarin-2-acetate, 9,10-Dihydro-1-hydroxy-9,10-dioxoanthracen-2-yl Acetate] the same measures were ≥ 50 µg/mL, 157 µg/mL, 120 µg/mL and 151 µg/mL.
For the compound `O=C1c2ccccc2C(=O)c2c1ccc(O)c2O` [alizarin], the half-maximal inhibitory concentration (IC50) in assay [4] was determined as 99.4 µg/mL (≈ 414 µM); in assay [5], 52.6 µg/mL (≈ 219 µM); in [6] it was 66.9 µg/mL (≈ 279 µM); in the assay with HSF normal cell line it was 111 µg/mL (≈ 462 µM). Moreover, in the assay on breast and bone cancers, the “effect on breast and bone cancers” value is “impaired both breast and bone cancers by inducing cell cycle arrest in the S phase and inhibiting ERK phosphorylation”. For the same compound, in the assay with pancreatic cancer cells, the “effect on cell growth” value was “prevented pancreatic cancer cells from growing”.
With `O=C1c2ccccc2C(=O)c2c(O)c(O)cc(O)c21` [purpurin], the IC50 was 179 µg/mL (≈ 700 µM) in [4], 244 µg/mL (≈ 954 µM) in assay [5], 148 µg/mL (≈ 577 µM) in [6] and 201 µg/mL (≈ 783 µM) in the assay on HSF normal cell line.
As for `O=C1c2ccccc2C(=O)c2c(O)cc(O)cc21` [xanthopurpurin], the selective toxicity result in [7] was “high selective toxicity toward breast and skin cancer cells at lower concentrations without inducing toxicity toward normal cells”.
